pIC50: −log10 of the molar value.
Tests used:
Mus musculus [1] = test: (§1) Toxicity in po dosed mouse; assay type: organism-based; details: in vivo
Outline: (§2)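 Acute toxicity was tested in mice given the compound orally. The LD50 was reported in mg/kg or g/kg.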

[2] = target: Sodium-dependent dopamine transporter (Rattus norvegicus, UniProt P23977); test: Inhibition of [3H]dopamine reuptake at rat brain frontal cortex dopamine transporter; assay type: tissue-based
Outline: (§3)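 Rat frontal cortex synaptosomes prepared at 4 °C: tissue homogenized in ice-cold 0.32 M sucrose, spun at 1500g for 10 min, and the supernatant spun at 20,000g for 30 min. The pellet was resuspended in buffer and protein measured. Synaptosomes were preincubated with compound 5 min at 37 °C, then given 300 nM [3H]-DA or [3H]-NA for 5 min at 37 °C. Uptake was stopped on ice and samples filtered and washed with artificial cerebral fluid before scintillation counting. Active uptake was taken as the 37 °C minus 0 °C difference.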

Transporter = Transporter (Rattus norvegicus, UniProt Q63380); test: Inhibition of [3H]norepinephrine reuptake at rat brain frontal cortex norepinephrine transporter; assay type: tissue-based; outline: as §3
[3] = target: Sodium-dependent serotonin transporter (Rattus norvegicus, UniProt P31652); test: Inhibition of [3H]5HT reuptake at rat brain frontal cortex serotonin transporter; assay type: tissue-based
Outline: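 Rats were decapitated and the frontal cortex was dissected on ice. The tissue was homogenised in ice-cold 0.32 M sucrose and spun at 1500g for 10 min, then the supernatant at 20,000g for 30 min (4 °C). Synaptosomes were preincubated with compound for 5 min at 37 °C. [3H]-5-HT (300 nM) was added for 5 min at 37 °C. The reaction was stopped on ice, then filtered and counted. Active uptake was taken as the 37 °C minus 0 °C difference.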

Mus musculus [4] = test: Antidepressant activity in po dosed mouse by forced tail suspension assay; assay type: functional
Outline: (§4)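 Mice received a single oral dose of each isomer; the ED50 (mg/kg) was derived from the forced swimming and tail suspension tests.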

[5] = as §1; assay type: organism-based; details: in vivo; outline: as §2
Mus musculus [6] = test: Antidepressant activity in po dosed mouse by forced swimming test; assay type: functional; outline: as §4

Transporter, sequence (Q63380 whole entry): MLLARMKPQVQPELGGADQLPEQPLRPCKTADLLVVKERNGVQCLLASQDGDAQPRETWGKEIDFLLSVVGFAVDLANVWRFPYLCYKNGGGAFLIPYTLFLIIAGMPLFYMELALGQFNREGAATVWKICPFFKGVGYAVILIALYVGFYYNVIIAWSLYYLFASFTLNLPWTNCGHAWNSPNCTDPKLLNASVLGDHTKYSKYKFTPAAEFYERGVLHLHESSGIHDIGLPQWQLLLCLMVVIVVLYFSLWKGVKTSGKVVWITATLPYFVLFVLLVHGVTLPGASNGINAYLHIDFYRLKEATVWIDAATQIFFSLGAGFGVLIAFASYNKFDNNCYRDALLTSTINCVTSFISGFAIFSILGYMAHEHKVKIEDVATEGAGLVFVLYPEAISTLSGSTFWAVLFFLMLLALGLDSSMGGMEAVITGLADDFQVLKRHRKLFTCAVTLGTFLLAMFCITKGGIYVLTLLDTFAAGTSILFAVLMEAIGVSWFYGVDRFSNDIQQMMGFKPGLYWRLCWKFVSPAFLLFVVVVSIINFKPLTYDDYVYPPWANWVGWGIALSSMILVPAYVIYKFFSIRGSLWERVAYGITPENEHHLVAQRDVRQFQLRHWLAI
Sodium-dependent dopamine transporter, sequence (P23977 whole entry): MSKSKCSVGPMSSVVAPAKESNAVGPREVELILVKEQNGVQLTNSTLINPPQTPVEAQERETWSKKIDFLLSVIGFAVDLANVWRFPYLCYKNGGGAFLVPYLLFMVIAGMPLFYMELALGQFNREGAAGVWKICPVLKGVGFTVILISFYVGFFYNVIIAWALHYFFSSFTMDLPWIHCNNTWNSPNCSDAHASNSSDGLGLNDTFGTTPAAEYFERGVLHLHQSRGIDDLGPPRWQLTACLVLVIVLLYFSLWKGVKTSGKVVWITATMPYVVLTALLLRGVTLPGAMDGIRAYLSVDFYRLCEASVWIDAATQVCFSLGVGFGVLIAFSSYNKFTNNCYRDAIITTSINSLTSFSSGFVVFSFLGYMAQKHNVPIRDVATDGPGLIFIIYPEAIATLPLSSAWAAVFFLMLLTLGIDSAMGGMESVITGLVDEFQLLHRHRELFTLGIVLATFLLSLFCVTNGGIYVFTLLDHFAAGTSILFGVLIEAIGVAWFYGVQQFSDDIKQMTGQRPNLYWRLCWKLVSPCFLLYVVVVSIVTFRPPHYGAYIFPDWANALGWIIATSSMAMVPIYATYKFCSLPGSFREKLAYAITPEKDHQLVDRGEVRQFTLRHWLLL
Sodium-dependent serotonin transporter, sequence (P31652 whole entry): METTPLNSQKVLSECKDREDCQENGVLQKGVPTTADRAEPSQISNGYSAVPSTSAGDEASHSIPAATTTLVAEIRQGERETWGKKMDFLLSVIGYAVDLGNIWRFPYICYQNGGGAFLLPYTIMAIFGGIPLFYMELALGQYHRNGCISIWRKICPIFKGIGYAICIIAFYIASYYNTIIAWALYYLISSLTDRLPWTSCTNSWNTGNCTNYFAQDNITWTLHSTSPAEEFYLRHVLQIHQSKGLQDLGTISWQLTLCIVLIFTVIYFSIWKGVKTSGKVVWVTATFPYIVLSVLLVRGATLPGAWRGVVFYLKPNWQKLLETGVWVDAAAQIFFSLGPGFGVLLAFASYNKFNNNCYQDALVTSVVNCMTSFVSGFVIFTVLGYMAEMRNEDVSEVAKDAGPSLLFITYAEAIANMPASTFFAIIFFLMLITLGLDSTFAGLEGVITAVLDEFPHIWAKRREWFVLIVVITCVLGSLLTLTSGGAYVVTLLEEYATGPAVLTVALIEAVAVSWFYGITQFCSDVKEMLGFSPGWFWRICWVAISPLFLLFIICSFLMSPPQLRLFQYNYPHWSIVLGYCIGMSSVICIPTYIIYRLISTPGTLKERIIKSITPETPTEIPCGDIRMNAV

Row | SMILES | LD50 (Mus musculus [1]) [mg/kg] | pIC50 [2] | pIC50 (Transporter) | pIC50 [3] | ED50 (Mus musculus [4]) [mg/kg] | LD50 [5] [mg/kg] | ED50 (Mus musculus [6]) [mg/kg]
1 | COc1ccc2cc([C@H](O)[C@H](C)N3CCN(Cc4ccccc4)CC3)ccc2c1Cl (racemic) | > 1500 | – | – | – | – | – | –
2 | COc1ccc2cc([C@@H](O)[C@@H](C)N3CCN(Cc4ccccc4)CC3)ccc2c1Cl | – | < 3.00 | 5.90 | 6.43 | 24.5 | 200 | –
3 | COc1ccc2cc([C@@H](O)[C@H](C)N3CCN(Cc4ccccc4)CC3)ccc2c1Cl | – | – | 6.73 | – | 12.6 | 1030 | –
4 | COc1ccc2cc([C@H](O)[C@H](C)N3CCN(Cc4ccccc4)CC3)ccc2c1Cl | 300 | < 3.00 | 6.37 | 6.08 | 27.9 | – | –
5 | COc1ccc2cc([C@H](O)[C@@H](C)N3CCN(Cc4ccccc4)CC3)ccc2c1Cl (racemic) | > 220 | – | – | – | – | – | –
6 | COc1ccc2cc([C@H](O)[C@@H](C)N3CCN(Cc4ccccc4)CC3)ccc2c1Cl | 1171 | 5.00 | 5.15 | 6.26 | 16.5 | – | 24.5

Reference: ChEMBL document CHEMBL1158499, “Synthesis and antidepressant activity of optical isomers of 2-(4-benzylpiperazin-1-yl)-1-(5-chloro-6-methoxynaphthalen-2-yl) propan-1-ol (SIPI5056)” (Bioorg Med Chem Lett, 2010)
